# RGS4 block: inhibitors of human RGS4; P49798; HEK293 M3R/RGS4 inducible, Fluo-4 calcium flux; active compounds read high; triggered by carbachol at its EC20; B-score at 10 µM; 310,000 compounds, 0.45% hits;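 active means B-score, a plate-corrected calcium signal, over three deviations above library mean, with baseline fluorescence within five deviations of library mean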;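 further: RGS4 expression induced by doxycycline in cells with stable M3 receptor; B-score is computed from the integrated fluorescence ratio over baseline after carbachol; higher B-score means a larger calcium signal and so more RGS4 inhibition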
# Target sequence (P49798 whole entry, looked up): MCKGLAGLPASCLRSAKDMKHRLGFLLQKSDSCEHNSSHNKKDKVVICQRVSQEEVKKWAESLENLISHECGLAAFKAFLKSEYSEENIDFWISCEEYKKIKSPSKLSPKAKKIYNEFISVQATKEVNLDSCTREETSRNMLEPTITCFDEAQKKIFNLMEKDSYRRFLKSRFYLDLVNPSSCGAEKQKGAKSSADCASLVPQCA
# MrgX1 allo act: human MrgX1 positive allosteric modulation, primary screen | Q96LB2 | MrgX1-HEK293, Fluo-4 calcium flux, FDSS; active compounds read high | B-score at 10 µM | 310,000 compounds, 0.63% hits;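 active means plate-corrected calcium response at least 3 library SD above typical, normal starting fluorescence, not activating the receptor alone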;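 further: compound read alongside a low EC10 to EC30 dose of BAM8-22 agonist; peak minus trough fluorescence over baseline measured at the second addition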
# Target sequence (Q96LB2 whole entry, looked up): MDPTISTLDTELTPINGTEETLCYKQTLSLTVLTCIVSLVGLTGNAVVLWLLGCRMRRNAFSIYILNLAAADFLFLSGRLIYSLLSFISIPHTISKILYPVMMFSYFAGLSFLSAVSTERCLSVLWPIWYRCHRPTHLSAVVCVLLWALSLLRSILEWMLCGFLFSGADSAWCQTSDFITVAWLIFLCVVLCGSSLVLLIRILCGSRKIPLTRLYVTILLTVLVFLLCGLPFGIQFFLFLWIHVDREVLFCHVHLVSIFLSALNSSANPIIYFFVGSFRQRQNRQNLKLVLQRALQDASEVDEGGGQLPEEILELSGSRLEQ
# MrgX1 antag: human MrgX1 receptor antagonism, primary screen | Q96LB2 | 310,000 compounds, 1.3% hits | B-score at 10 µM | MRGX1-HEK293 calcium flux, Fluo-4, BAM8-22 antagonism; active compounds read low;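 active means calcium-response B-score plate-corrected more than 3 library SD below zero, starting fluorescence within 5 deviations, no agonist response on first addition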;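 further: peak minus trough fluorescence over baseline after final BAM8-22 challenge near maximal dose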
# RGS4 act: potentiators or activators of RGS4; HEK293 M3R/inducible RGS4, carbachol calcium flux Fluo4; active compounds read low; B-score at 10 µM; 310,000 compounds, 0.92% hits; AID 463111;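 active means B-score of the integrated calcium signal more than 4 SD below the library mean, with starting fluorescence not abnormally high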;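 further: negative B-score means reduced calcium response which marks RGS4 activation or potentiation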
#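 Material: M3R-expressing HEK293 line, RGS4 induced by doxycycline | Schedule: Overnight RGS4 induction, 30 min dye load 37 °C, 20 min compound RT | Measured by: Fluo4 fluorescence kinetic imaging of calcium | Read-out: Integrated calcium ratio converted to B score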
# MrgX1 ag: human MrgX1 receptor agonism, primary screen. Q96LB2. MrgX1-HEK293 cells, Fluo-4 calcium fluorescence, agonist mode; active compounds read high. B-score at 10 µM. 310,000 compounds, 0.44% hits;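 active means calcium response B-score plate-corrected fluorescence ratio at least 3 library SD, with starting fluorescence B-score inside 5 SD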
#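 System – MrgX1-expressing HEK293 cells · Incubation – cells plated overnight, dye loaded 0.5 h 37 °C, 0.5 h room temperature · Technique – kinetic Fluo-4 NW fluorescence of intracellular calcium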
# RGS4 block valid: RGS4 inhibitor validation. shares compounds with RGS4 block. HEK293 M3R/RGS4, carbachol calcium Fluo-4 fluorescence; carbachol added at its EC20; 0 = buffer wells, 100 = carbachol control. calcium response, % at 10 µM. 1,700 compounds, 65% hits. AID 492999;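 active means duplicate-averaged calcium response above the buffer-only control mean plus 5 SD of those controls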;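 further: integrated fluorescence ratio F max minus min over baseline F0; higher response in RGS4-induced cells means RGS4 inhibition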
# M3R Ca ctr: checks RGS4 inhibitor effects in non-induced HEK293 M3R cells; shares compounds with RGS4 block; carbachol calcium Fluo-4; submaximal (EC20) carbachol stimulus; buffer wells 0%, carbachol control wells 100%; activity (percent), % at 10 µM; 1,900 compounds, 20% hits; AID 493000; call rule not given here;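 further: RGS4 induction absent so cells express M3R without RGS4; higher means more calcium signal and flags a non-specific hit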
# M3R basal Ca ctr: second RGS4 inhibitor counter-screen in uninduced cells lacking carbachol. shares compounds with RGS4 block. HEK293 M3R/RGS4 non-induced, Fluo-4 calcium, no carbachol; normalised: buffer wells 0%, carbachol wells 100%. calcium response (agonist-mode artifact), % at 10 µM. 1,900 compounds, 22% hits;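 active means duplicate-averaged calcium rise in uninduced cells above buffer wells' mean plus 5 SD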
# Active calls of the source: *; i = inactive; . = no result shown. Only some compounds are listed: those with a hit (about 3.5% of all), similar ones and a draw of the others.
SMILES,RGS4 block,MrgX1 allo act,MrgX1 antag,RGS4 act,MrgX1 ag,RGS4 block valid,M3R Ca ctr,M3R basal Ca ctr
CCOC(=O)C1CCCN(Cc2cc(=O)oc3cc(C)ccc23)C1 (stereo not drawn),i,i,i,i,i,i,i,10%*
CN1C2CCC1CC(NC(=O)c1ccc(Cl)cc1)C2 (stereo not drawn),i,i,i,i,i,.,.,.
Cc1cccc(C2c3[nH]c4ccccc4c3CCN2C(=O)Cc2nc(-c3ccccc3)n[nH]2)n1 (stereo not drawn),5.7*,i,i,i,i,10%*,i,i
O=C(NCC1OCCCN1S(=O)(=O)c1ccc(F)cc1)C(=O)NC1CCCC1 (stereo not drawn),i,i,i,i,i,i,i,i
Cc1ccc2ccccc2[n+]1CCCS(=O)(=O)[O-],i,i,i,i,i,.,.,.
CCOC(=O)c1cnn(-c2nc(OCC)cc(OCC)n2)c1C,i,i,i,i,i,.,.,.
O=C(CCS(=O)(=O)Cc1ccc(Cl)cc1)NCCc1ccccc1,i,i,i,i,i,.,.,.
CC1(C)CC(=O)c2c(O)cc(O)cc2O1,i,i,i,i,i,.,.,.
N#Cc1ccccc1Cn1cc(C#N)c2ccccc21,i,i,i,i,i,.,.,.
COc1ccc(C2=NN(c3nc(-c4ccc(CNC(C)=O)cc4)cs3)C(c3ccco3)C2)cc1 (stereo not drawn),i,i,i,i,i,.,.,.
CC(=O)C1=C(S(=O)(=O)c2ccc(C)cc2)CS(=O)(=O)C1,26*,.,.,i,.,40%*,i,i
Cc1c(/C=N/NC(=O)CNc2ccccc2)c2ccccn2c1C(=O)c1ccncc1,i,i,i,i,i,i,i,i
Cc1ccc2c(c1)c(C1=c3ccccc3=NC1=O)c(O)n2C,i,i,i,i,i,.,.,.
COc1cc(C(=O)OCn2nnc3ccccc3c2=O)cc(OC)c1OC,i,i,i,i,i,.,.,.
CCOC(=O)C1=C(C)Nc2nc(=S)[nH]n2C1c1ccc(Cl)cc1 (stereo not drawn),9.2*,.,.,i,.,14%*,35%*,18%*
C#CCOc1ccc(/C=C2/C(=O)N(c3cccc(C(=O)O)c3)N=C2C)cc1OC,6*,i,i,i,i,5.0%*,i,i
OC(c1ccccn1)C1CCN(Cc2nc(C(c3ccccc3)c3ccccc3)no2)CC1 (stereo not drawn),i,i,i,i,i,.,.,.
CCOc1cc(/C=N/NC(=O)c2cc3c(ccc4ccccc43)o2)ccc1O,i,i,i,i,i,.,.,.
COc1ccc(CN(C)CC(=O)Nc2ccccc2-c2ccccc2)c(OC)c1,i,i,i,i,i,.,.,.
O=C(CSc1ccccn1)Nc1ccc(NC(=O)CSc2ccccn2)cc1,i,i,i,i,i,.,.,.
Cc1ccc(Oc2ccc(S(=O)(=O)N3CCOCC3)cc2C(N)=O)cc1C,i,i,i,i,i,.,.,.
Nc1nc(CN2CCN(c3ccccn3)CC2)nc(Nc2ccc(Cl)cc2)n1,i,i,i,i,i,.,.,.
Cc1ccc(S(=O)(=O)/N=C2/NC(=O)/C(=C/c3ccncc3)S2)cc1,4.9*,i,i,i,i,16%*,i,i
CCc1ccc(OCCn2cccn2)cc1,i,i,i,i,i,.,.,.
Cc1ccc(C(=O)NC(C#N)=C(Cl)Cl)cc1,9.8*,.,.,i,.,21%*,i,i
SMILES,RGS4 block,MrgX1 allo act,MrgX1 antag,RGS4 act,MrgX1 ag,RGS4 block valid,M3R Ca ctr,M3R basal Ca ctr
CN(CC(=O)Nc1cccc(C#N)c1)Cc1ccc(Cl)cc1,i,i,i,i,i,.,.,.
Cc1ccc(C2=NC3(CCCC3)NC2=S)cc1,i,i,i,i,i,.,.,.
COc1cc2c(cc1OC)-c1cc(Nc3cccc(F)c3)nc(=O)n1CC2,i,.,.,i,.,.,.,.
CCCc1cc(=O)[nH]c(SCC(=O)Nc2nc(-c3ccccc3)cs2)n1,i,i,i,i,i,.,.,.
CCN(CC)CCC#CC1(O)c2ccccc2-c2ccccc21,i,i,i,i,i,.,.,.
Cc1cc(C)n2nc(Sc3ncccc3[N+](=O)[O-])nc2n1,9.5*,i,i,i,i,28%*,34%*,i
COc1cccc(/C=N/c2sc(Cc3ccccc3)c(C)c2C(N)=O)c1O,5*,i,i,i,i,24%*,36%*,i
Cc1ccccc1Nc1sc(C(=O)Nc2cccc(Cl)c2)c(N)c1C(N)=O,6.6*,.,.,i,.,5.0%*,i,i
CCN(CC)C(=O)C1CC(=O)OC12CCCCC2 (stereo not drawn),i,i,i,i,i,.,.,.
O=S(=O)(Nc1ccc(O)c2ccccc12)c1cccs1,8.1*,i,i,i,i,37%*,i,i
O=C(CCSCc1ccccc1F)NCc1ccc(F)cc1,i,i,i,i,i,.,.,.
O=C(O)c1ccc(-c2nc3ccccc3s2)o1,i,i,i,i,i,.,.,.
